Experimental data as given in ChEMBL document CHEMBL3808334, “Synthesis and in vitro evaluation of novel triazine analogues as anticancer agents and their interaction studies with bovine serum albumin” (Eur J Med Chem, 2016).

Key:
Assay type in all cases: functional
[1] = test system: ACHN; experiment: Growth inhibition of human ACHN cells assessed as cell growth at 10^-7 M incubated for 48 hrs by sulforhodamine B assay; settings: read-out: Activity
Summary of the method: (§1)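 Five-dose assay: five concentrations from 10-fold or ½-log serial dilutions. Cells are plated at 5,000–40,000 per well according to doubling time, grown 24 h, then exposed 48 h at 37 °C, 5% CO₂. Fixed with cold 50% TCA (final addition) for 60 min at 4 °C and stained with 0.4% SRB in 1% acetic acid. Bound dye is solubilized in 10 mM Tris base and read at 515 nm. GI₅₀ is where [(Ti−Tz)/(C−Tz)]×100 = 50, with a time-zero plate as Tz.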

[2] = Growth inhibition of human SF268 cells incubated for 48 hrs by sulforhodamine B assay; settings: SF-268, 48 h
Summary of the method: (§2)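 Cells were plated at 5,000–40,000 per well according to doubling time and preincubated 24 h at 37 °C in 5% CO2; time-zero plates were then TCA-fixed. Five concentrations (10-fold or ½-log dilutions, DMSO stock) were incubated 48 h. Cells were TCA-fixed, stained with 0.4% SRB and read at 515 nm. GI50 was taken where [(Ti−Tz)/(C−Tz)]×100 = 50.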

[3] = Growth inhibition of human SW620 cells assessed as cell growth at 10^-8 M incubated for 48 hrs by sulforhodamine B assay; settings: SW-620, 48 h, read-out: Activity
[4] = Growth inhibition of human OVCAR3 cells assessed as cell growth at 10^-4 M incubated for 48 hrs by sulforhodamine B assay; settings: OVCAR-3, 48 h, read-out: Activity
[5] = Growth inhibition of human OVCAR5 cells assessed as cell growth at 10 uM incubated for 48 hrs by sulforhodamine B assay; settings: OVCAR-5, 48 h, read-out: Activity
[6] = test system: NCI/ADR-RES; experiment: Growth inhibition of human NCI/ADR-RES cells assessed as cell growth at 10 uM incubated for 48 hrs by sulforhodamine B assay; settings: read-out: Activity
[7] = test system: NCI-H322M; experiment: Growth inhibition of human NCI-H322M cells assessed as cell growth at 10^-4 M incubated for 48 hrs by sulforhodamine B assay; settings: read-out: Activity
[8] = Growth inhibition of human Hs 578T cells assessed as cell growth at 10^-7 M incubated for 48 hrs by sulforhodamine B assay; settings: read-out: Activity
[9] = Growth inhibition of human OVCAR8 cells assessed as cell growth at 10^-8 M incubated for 48 hrs by sulforhodamine B assay; settings: OVCAR-8, 48 h, read-out: Activity
[10] = Growth inhibition of human LOXIMVI cells assessed as cell growth at 10^-6 M incubated for 48 hrs by sulforhodamine B assay; settings: LOX IMVI, read-out: Activity
[11] = test system: 786-0; experiment: Growth inhibition of human 786-0 cells assessed as cell growth at 10^-5 M incubated for 48 hrs by sulforhodamine B assay; settings: 786-0, 48 h, read-out: Activity; summary of the method: as §1
[12] = Growth inhibition of human SNB75 cells assessed as cell growth at 10^-8 M incubated for 48 hrs by sulforhodamine B assay; settings: SNB-75, 48 h, read-out: Activity
[13] = Growth inhibition of human OVCAR5 cells assessed as cell growth at 10^-5 M incubated for 48 hrs by sulforhodamine B assay; settings: OVCAR-5, 48 h, read-out: Activity
[14] = test system: T47D; experiment: Growth inhibition of human T47D cells incubated for 48 hrs by sulforhodamine B assay; summary of the method: as §2
[15] = test system: KM12; experiment: Growth inhibition of human KM12 cells assessed as cell growth at 10 uM incubated for 48 hrs by sulforhodamine B assay; settings: KM12, 48 h, read-out: Activity
[16] = Growth inhibition of human BT549 cells assessed as cell growth at 10^-7 M incubated for 48 hrs by sulforhodamine B assay; settings: BT-549, 48 h, read-out: Activity; summary of the method: as §1
[17] = test system: EKVX; experiment: Growth inhibition of human EKVX cells assessed as cell growth at 10^-5 M incubated for 48 hrs by sulforhodamine B assay; settings: read-out: Activity
Summary of the method: (§3)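 Cells seeded at 5,000–40,000/well according to doubling time and preincubated 24 h at 37 °C, 5% CO2. Time-zero plates were TCA-fixed. DMSO concentrate was diluted in medium with 50 µg/ml gentamicin to give five concentrations (10-fold or ½ log steps), then exposed 48 h. Cells were TCA-fixed, stained with 0.4% SRB and read at 515 nm. Percent growth was taken against time-zero and control; GI50, TGI and LC50 derived.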

[18] = Growth inhibition of human HCT116 cells incubated for 48 hrs by sulforhodamine B assay; settings: HCT-116, 48 h; summary of the method: as §3
[19] = test system: CCRF-CEM; experiment: Growth inhibition of human CCRF-CEM cells assessed as cell growth at 10 uM incubated for 48 hrs by sulforhodamine B assay; settings: read-out: Activity
Summary of the method: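 One-dose screen at 10 µM final. Cells are plated at 5,000–40,000 per well according to doubling time and preincubated 24 h at 37 °C, 5% CO₂. Compound (DMSO stock diluted in medium with 50 µg/ml gentamicin) is then added for 48 h. Growth percent is read by sulforhodamine B staining, absorbance at 515 nm.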

[20] = test system: 786-0; experiment: Growth inhibition of human 786-0 cells assessed as cell growth at 10^-8 M incubated for 48 hrs by sulforhodamine B assay; settings: 786-0, 48 h, read-out: Activity; summary of the method: as §1
[21] = Growth inhibition of human SKOV3 cells assessed as cell growth at 10^-7 M incubated for 48 hrs by sulforhodamine B assay; settings: SK-OV-3, 48 h, read-out: Activity
[22] = Growth inhibition of human HL-60(TB) cells incubated for 48 hrs by sulforhodamine B assay; settings: HL-60, 48 h
Summary of the method: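 Five-concentration, 48 h SRB screen (10-fold or ½-log dilutions from a 400× DMSO concentrate; 24 h preincubation at 37 °C, 5% CO₂; time-zero plate; A515). GI50 was solved from (Ti−Tz)/(C−Tz)×100 = 50. TGI was taken where Ti = Tz, and LC50 from (Ti−Tz)/[…].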

[23] = test system: T47D; experiment: Growth inhibition of human T47D cells assessed as cell growth at 10^-8 M incubated for 48 hrs by sulforhodamine B assay; settings: read-out: Activity
[24] = Growth inhibition of human LOXIMVI cells assessed as cell growth at 10^-4 M incubated for 48 hrs by sulforhodamine B assay; settings: LOX IMVI, read-out: Activity
[25] = Growth inhibition of human HCC2998 cells assessed as cell growth at 10^-7 M incubated for 48 hrs by sulforhodamine B assay; settings: HCC 2998, 48 h, read-out: Activity; summary of the method: as §3
[26] = read-out: LC50 (the source's name)
[27] = read-out: pLC50 (the source's name) (converted)

Which growth at 0.1 µM [1] does the source give for `c1ccc(-c2nc(Nc3ccc(-c4nc5ccccc5[nH]4)cc3)nc(N3CCOCC3)n2)cc1` here?
Its growth at 0.1 µM is 92%.

What about the GI50 ([2]; read-out: GI50) of the same compound?
Its GI50 is 1.64 µM.

And the CC50 [2, 26]?
Its CC50 is 6.39 µM.

What about the TGI ([2]; read-out: TGI) of the same compound?
The TGI was 3.24 µM.

And the GI50 ([2]; read-out: pGI50 (converted))?
Its GI50 is 1.62 µM.

What about the CC50 [2, 27] of the same compound?
The CC50 was 6.46 µM.

What about the TGI ([2]; read-out: pTGI (converted)) of the same compound?
The TGI was 3.24 µM.

What about the growth at 0.01 µM [3] of the same compound?
The growth at 0.01 µM was 98%.

And the growth at 100 µM [4]?
Its growth at 100 µM is -100%.

And the growth at 10 µM [5]?
Its growth at 10 µM is 0.63%.

What about the growth at 10 µM [6] of the same compound?
The growth at 10 µM was -60.8%.

What about the growth at 100 µM [7] of the same compound?
The growth at 100 µM was -62%.

What about the growth at 0.1 µM [8] of the same compound?
The growth at 0.1 µM was 94%.

What about the growth at 0.01 µM [9] of the same compound?
Its growth at 0.01 µM is 101%.

And the growth at 1 µM [10]?
The growth at 1 µM was 29%.

And the growth at 10 µM [11]?
The growth at 10 µM was -88%.

What about the growth at 0.01 µM [12] of the same compound?
The growth at 0.01 µM was 79%.

What about the growth at 10 µM [13] of the same compound?
The growth at 10 µM was -73%.

And the GI50 ([14]; read-out: GI50)?
Its GI50 is 1.62 µM.

And the CC50 [14, 26]?
Its CC50 is 9.02 µM.

What about the TGI ([14]; read-out: TGI) of the same compound?
Its TGI is 3.82 µM.

What about the GI50 ([14]; read-out: pGI50 (converted)) of the same compound?
The GI50 was 1.62 µM.

And the CC50 [14, 27]?
Its CC50 is 9.12 µM.

And the TGI ([14]; read-out: pTGI (converted))?
The TGI was 3.8 µM.

What about the growth at 10 µM [15] of the same compound?
Its growth at 10 µM is -76.6%.

What about the growth at 0.1 µM [16] of the same compound?
The growth at 0.1 µM was 100%.

What about the growth at 10 µM [17] of the same compound?
Its growth at 10 µM is -70%.

And the GI50 ([18]; read-out: GI50)?
The GI50 was 0.394 µM.

And the CC50 [18, 26]?
Its CC50 is 7.18 µM.

What about the TGI ([18]; read-out: TGI) of the same compound?
Its TGI is 1.62 µM.

And the GI50 ([18]; read-out: pGI50 (converted))?
Its GI50 is 0.398 µM.

What about the CC50 [18, 27] of the same compound?
Its CC50 is 7.24 µM.

What about the TGI ([18]; read-out: pTGI (converted)) of the same compound?
Its TGI is 1.62 µM.

And the growth at 10 µM [19]?
The growth at 10 µM was -15.7%.

And the growth at 0.01 µM [20]?
Its growth at 0.01 µM is 99%.

What about the growth at 0.1 µM [21] of the same compound?
The growth at 0.1 µM was 104%.

And the GI50 ([22]; read-out: GI50)?
The GI50 was 0.031 µM.

And the LC50 ([22]; read-out: LC50)?
Its LC50 is 31.2 µM.

And the TGI ([22]; read-out: TGI)?
Its TGI is 0.601 µM.

What about the GI50 ([22]; read-out: pGI50 (converted)) of the same compound?
The GI50 was 0.0309 µM.

And the LC50 ([22]; read-out: pLC50 (converted))?
The LC50 was 30.9 µM.

And the TGI ([22]; read-out: pTGI (converted))?
Its TGI is 0.603 µM.

And the growth at 0.01 µM [23]?
The growth at 0.01 µM was 103%.

What about the growth at 100 µM [24] of the same compound?
Its growth at 100 µM is -45%.

What about the growth at 0.1 µM [25] of the same compound?
Its growth at 0.1 µM is 97%.
